From ChEMBL document CHEMBL1759845, “Potent inhibitors of hepatitis C core dimerization as new leads for anti-hepatitis C agents” (Bioorg Med Chem Lett, 2011)
pEC50, pIC50: −log10 of the molar value.

Columns and labels:
[1] = system: Hepatitis C virus; test: Antiviral activity against Hepatitis C virus JFH-1 J6 infected in human HuH7.5 cells assessed as inhibition of virus propagation measured after 72 hrs; assay type: functional, organism-based, Hepacivirus hominis; details: subtype 2a JFH1 J6, Huh-7, 72 h
Outline: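 Huh-7.5 hepatoma cells infected with HCV genotype 2a J6/JFH-1 were treated with inhibitor at 0.001–100 µM. […] An NS3/NS4A protease inhibitor served as positive control. Values are means of three experiments.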

[2] = system: Hepatitis C virus; test: Antiviral activity against Hepatitis C virus JFH-1 J6 infected in human HuH7.5 cells assessed as inhibition of virus propagation measured after 72 hrs of transfer to fresh media; assay type: functional, organism-based, Hepacivirus hominis; details: subtype 2a JFH1 J6, Huh-7, 72 h
Outline: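 Huh-7.5 hepatoma cells, HCV 2a J6/JFH-1. Virus secreted during the initial 72 hr inhibitor-treated culture (0.001–100 µM) was used to infect fresh cells, which were cultured a second 72 hr (T2). HCV propagation was then assessed, with an NS3/NS4A protease inhibitor as positive control. Values are means of three experiments.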

[3] = Inhibition of Hepatitis C virus core protein dimerization by core dimerization assay; design: species or system Hepacivirus hominis
[4] = Cytotoxicity against human Huh7.5 cells; assay type: cell-based; details: huh-7
Outline: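 Huh-7.5 hepatoma cells; read-out is the 50% cytotoxic concentration (CC50), reported as the mean of three experiments.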

Row | SMILES | pEC50 [1] | pEC50 [2] | pIC50 [3] | CC50 [4] [nM]
1 | COc1ccc2c(O[C@@H]3C[C@H]4C(=O)N[C@]5(C(=O)O)C[C@H]5/C=C\CCCCC[C@H](NC(=O)OC5CCCC5)C(=O)N4C3)cc(-c3csc(NC(C)C)n3)nc2c1 [CILUPREVIR] | 7.14 | 7.15 | – | –
2 | COC(=O)C1=C(C(=O)OC)[C@@H]2N(CCCCCn3cc(-c4ccc(OC)cc4C)nn3)c3ccccc3[C@@]23CCC(=O)N(Cc2ccccc2)C3=N1 (racemic) | 5.85 | 5.96 | 7.04 | > 100000
3 | COC(=O)C1=C(C(=O)OC)[C@@H]2N(CCOCCN3c4ccccc4[C@]45CCC(=O)N(Cc6ccccc6)C4=NC(C(=O)OC)=C(C(=O)OC)[C@H]35)c3ccccc3[C@@]23CCC(=O)N(Cc2ccccc2)C3=N1 | 6.32 | 5.60 | 7.01 | > 100000
4 | COC(=O)C1=C(C(=O)OC)[C@@H]2N(CCCCCN3c4ccccc4[C@]45CCC(=O)N(Cc6ccccc6)C4=NC(C(=O)OC)=C(C(=O)OC)[C@H]35)c3ccccc3[C@@]23CCC(=O)N(Cc2ccccc2)C3=N1 (mixture of isomers) | 7.05 | 4.52 | 6.14 | > 36000
5 | COC(=O)C1=C(C(=O)OC)[C@@H]2N(CCCCCn3cc(CNC(C)=O)nn3)c3ccccc3[C@@]23CCC(=O)N(Cc2ccccc2)C3=N1 (racemic) | 4.58 | 4.25 | 6.47 | 150000
6 | COC(=O)C1=C(C(=O)OC)[C@@H]2N(CCCN3c4ccccc4[C@]45CCC(=O)N(Cc6ccccc6)C4=NC(C(=O)OC)=C(C(=O)OC)[C@H]35)c3ccccc3[C@@]23CCC(=O)N(Cc2ccccc2)C3=N1 | 7.06 | 6.13 | 5.54 | > 36000
